Activity calls are given as the source filed them. The rule behind the calls is not given here.

One assay has as its system K562. The assay can be described thus: Cytotoxicity against human K562 cells assessed as cell viability after 24 hrs by MTT assay. The assay is classed as functional, cell-based. Particulars: K562, 24 h. In outline:
(§1)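 Cells grown to about 50−70% confluence at 37 °C, 5% CO2, then exposed to compounds 24 h (DMSO vehicle control, cisplatin positive control). MTT (5 mg/mL stock) added for 4 h, formazan dissolved in DMSO, absorbance read at 570 nm. IC50 derived from percent viability; at least three independent experiments, mean ± SD.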
Consider `C=C1[C@@H]2CC[C@H]3[C@]4(C)CCCC(C)(C)[C@H]4C[C@@H](O)[C@]3(C2)[C@H]1O`, for which the concentration for half-maximal inhibition (IC50) was above 50 µM.

As to `C=C1[C@@H](O)[C@@]23CC[C@@H]4C(C)(C)CCC[C@@]4(C)[C@@H]2CC[C@@H]1[C@H]3O`, the half-maximal inhibitory concentration (IC50) was above 50 µM.

A further assay has as its system MDA-MB-231. The assay can be described thus: Cytotoxicity against human MDA-MB-231 cells assessed as cell viability after 24 hrs by MTT assay. It is filed as functional, cell-based. Particulars: MDA-MB-231, 24 h. In outline: as §1
As to `C=C1C(=O)[C@H]2C[C@]1(O)CC1=C2[C@]2(C)CCC[C@](C)(CO)[C@H]2CC1`, the IC50 came out at 10.4 µM.

Regarding `C=C1[C@@H]2CC[C@H]3[C@]4(C)CCCC(C)(C)[C@H]4C[C@@H](O)[C@]3(C2)[C@H]1O`, the concentration for half-maximal inhibition (IC50) was above 50 µM.

As for `C=C1[C@@H](O)[C@@]23CC[C@@H]4C(C)(C)CCC[C@@]4(C)[C@@H]2CC[C@@H]1[C@H]3O`, the IC50 was above 50 µM.

Tested on in the next assay: not listed separately
The assay is described as follows: Cytotoxicity against human RWPE1 cells assessed as cell viability after 24 hrs by MTT assay. The assay is classed as cell-based. The settings on record: RWPE-1, 24 h. The gist of the method: as §1
On to `C=C1C(=O)[C@H]2C[C@]1(O)CC1=C2[C@]2(C)CCC[C@](C)(CO)[C@H]2CC1`, for which the IC50 came to 18.6 µM.

On to `C=C1[C@@H]2CC[C@H]3[C@]4(C)CCCC(C)(C)[C@H]4C[C@@H](O)[C@]3(C2)[C@H]1O`, for which the concentration for half-maximal inhibition (IC50) is above 50 µM.

Take `C=C1[C@@H](O)[C@@]23CC[C@@H]4C(C)(C)CCC[C@@]4(C)[C@@H]2CC[C@@H]1[C@H]3O`: the IC50 was above 50 µM.

Tested on in the next assay: not listed separately
The assay can be described thus: Cytotoxicity against human A172 cells assessed as cell viability after 24 hrs by MTT assay. It is filed as functional, cell-based. Particulars: A 172, 24 h. In outline:
as §1
Turning to `C=C1[C@@H]2CC[C@H]3[C@]4(C)CCCC(C)(C)[C@H]4C[C@@H](O)[C@]3(C2)[C@H]1O`, the half-inhibitory concentration (IC50) is above 50 µM.

For `C=C1[C@@H](O)[C@@]23CC[C@@H]4C(C)(C)CCC[C@@]4(C)[C@@H]2CC[C@@H]1[C@H]3O`, the 50% inhibitory concentration (IC50) is above 50 µM.

Tested on in the next assay: not listed separately
The assay can be described thus: Cytotoxicity against human SKOV3 cells assessed as cell viability after 24 hrs by MTT assay. The assay is classed as functional, cell-based. Particulars: SK-OV-3, 24 h. The gist of the method:
as §1
For the molecule `C=C1[C@@H]2CC[C@H]3[C@]4(C)CCCC(C)(C)[C@H]4C[C@@H](O)[C@]3(C2)[C@H]1O`, the IC50 was above 50 µM.

On to `C=C1[C@@H](O)[C@@]23CC[C@@H]4C(C)(C)CCC[C@@]4(C)[C@@H]2CC[C@@H]1[C@H]3O`, for which the IC50 was above 50 µM.

Tested on in a further assay: not listed separately
The assay is described as follows: Cytotoxicity against human PC3 cells assessed as cell viability after 24 hrs by MTT assay. The assay is classed as functional, cell-based. Particulars: PC-3, 24 h. The gist of the method:
as §1
On to `C=C1C(=O)[C@H]2C[C@]1(O)CC1=C2[C@]2(C)CCC[C@](C)(CO)[C@H]2CC1`, for which the IC50 was 8.2 µM.

With `C=C1[C@@H]2CC[C@H]3[C@]4(C)CCCC(C)(C)[C@H]4C[C@@H](O)[C@]3(C2)[C@H]1O`, the concentration for half-maximal inhibition (IC50) is above 50 µM.

For the molecule `C=C1[C@@H](O)[C@@]23CC[C@@H]4C(C)(C)CCC[C@@]4(C)[C@@H]2CC[C@@H]1[C@H]3O`, the IC50 is above 50 µM.

The subject of a further assay is LNCaP. The assay is described as follows: Cytotoxicity against human LNCAP cells assessed as cell viability after 24 hrs by MTT assay.
Settings: not given
The assay is classed as functional, cell-based. The gist of the method: as §1
In the case of `C=C1[C@@H]2CC[C@H]3[C@]4(C)CCCC(C)(C)[C@H]4C[C@@H](O)[C@]3(C2)[C@H]1O`, the half-inhibitory concentration (IC50) was above 50 µM.

With `C=C1[C@@H](O)[C@@]23CC[C@@H]4C(C)(C)CCC[C@@]4(C)[C@@H]2CC[C@@H]1[C@H]3O`, the IC50 is above 50 µM.

Another assay deals with LoVo. The assay is described as follows: Cytotoxicity against human LoVo cells assessed as cell viability after 24 hrs by MTT assay. The assay is classed as functional, cell-based.
Settings: not given
In outline: as §1
In the case of `C=C1[C@@H]2CC[C@H]3[C@]4(C)CCCC(C)(C)[C@H]4C[C@@H](O)[C@]3(C2)[C@H]1O`, the 50% inhibitory concentration (IC50) is above 50 µM.

On to `C=C1[C@@H](O)[C@@]23CC[C@@H]4C(C)(C)CCC[C@@]4(C)[C@@H]2CC[C@@H]1[C@H]3O`, for which the IC50 is above 50 µM.

Tested on in the next assay: not listed separately
The assay is described as follows: Cytotoxicity against human T24 cells assessed as cell viability after 24 hrs by MTT assay. It is filed as functional, cell-based. The settings on record: T-24, 24 h. The gist of the method:
as §1
In the case of `C=C1[C@@H]2CC[C@H]3[C@]4(C)CCCC(C)(C)[C@H]4C[C@@H](O)[C@]3(C2)[C@H]1O`, the concentration for half-maximal inhibition (IC50) was above 50 µM.

For the molecule `C=C1[C@@H](O)[C@@]23CC[C@@H]4C(C)(C)CCC[C@@]4(C)[C@@H]2CC[C@@H]1[C@H]3O`, the IC50 is above 50 µM.

The next assay has as its system DU-145. The assay is described as follows: Cytotoxicity against human DU145 cells assessed as cell viability after 24 hrs by MTT assay. Particulars: DU-145, 24 h. The assay is classed as functional, cell-based. In outline: as §1
For `C=C1C(=O)[C@H]2C[C@]1(O)CC1=C2[C@]2(C)CCC[C@](C)(CO)[C@H]2CC1`, the IC50 was 9.4 µM.

Turning to `C=C1[C@@H]2CC[C@H]3[C@]4(C)CCCC(C)(C)[C@H]4C[C@@H](O)[C@]3(C2)[C@H]1O`, the concentration for half-maximal inhibition (IC50) was above 50 µM.

Turning to `C=C1[C@@H](O)[C@@]23CC[C@@H]4C(C)(C)CCC[C@@]4(C)[C@@H]2CC[C@@H]1[C@H]3O`, the IC50 was above 50 µM.

The subject of another assay is PC-3. The assay can be described thus: Reduction in glutathione level in human PC3 cells at 5 uM preincubated for 4 hrs followed by fluorescence probe addition measured after 1 hr by 3-azido-7-(diethylamino)-2H-chromen-2-one fluorescence probe-based confocal microscopic analysis. It is filed as functional, cell-based.
Settings: not given
The gist of the method:
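PC3 cells on glass coverslips treated with compound for 4 h (5 μM NEM as thiol-scavenger control), fixed in cold methanol/acetone (1:1) for 5 min. Stained with 30 μM azidocoumarin probe, which fluoresces on reaction with thiols, for 1 h at room temperature in the dark. Mean cellular fluorescence quantified by confocal microscopy; mean ± SD.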
For `C=C1C(=O)[C@H]2C[C@]1(O)CC1=C2[C@]2(C)CCC[C@](C)(CO)[C@H]2CC1`, the outcome was Active.

Tested on in another assay: not listed separately
The assay can be described thus: Cytotoxicity against human SH-SY5Y cells assessed as cell viability after 24 hrs by MTT assay. It is filed as functional, cell-based.
Settings: not given
The gist of the method: as §1
Regarding `C=C1[C@@H]2CC[C@H]3[C@]4(C)CCCC(C)(C)[C@H]4C[C@@H](O)[C@]3(C2)[C@H]1O`, the IC50 is above 50 µM.

`C=C1[C@@H](O)[C@@]23CC[C@@H]4C(C)(C)CCC[C@@]4(C)[C@@H]2CC[C@@H]1[C@H]3O`: the IC50 was above 50 µM.

In another assay the test system is NCI-H1299. The assay is described as follows: Cytotoxicity against human NCI-H1299 cells assessed as cell viability after 24 hrs by MTT assay. The settings on record: NCI-H1299, 24 h. It is filed as functional, cell-based. In outline:
as §1
Regarding `C=C1[C@@H]2CC[C@H]3[C@]4(C)CCCC(C)(C)[C@H]4C[C@@H](O)[C@]3(C2)[C@H]1O`, the concentration for half-maximal inhibition (IC50) is above 50 µM.

Regarding `C=C1[C@@H](O)[C@@]23CC[C@@H]4C(C)(C)CCC[C@@]4(C)[C@@H]2CC[C@@H]1[C@H]3O`, the concentration for half-maximal inhibition (IC50) is above 50 µM.

Tested on in a further assay: not listed separately
The assay can be described thus: Cytotoxicity against human Saos2 cells assessed as cell viability after 24 hrs by MTT assay. It is filed as functional, cell-based. Particulars: SAOS-2, 24 h. In outline: as §1
For the molecule `C=C1[C@@H]2CC[C@H]3[C@]4(C)CCCC(C)(C)[C@H]4C[C@@H](O)[C@]3(C2)[C@H]1O`, the half-inhibitory concentration (IC50) was above 50 µM.

Turning to `C=C1[C@@H](O)[C@@]23CC[C@@H]4C(C)(C)CCC[C@@]4(C)[C@@H]2CC[C@@H]1[C@H]3O`, the 50% inhibitory concentration (IC50) was above 50 µM.

Tested on in a further assay: not listed separately
The assay is described as follows: Cytotoxicity against human HL60 cells assessed as cell viability after 24 hrs by MTT assay. The assay is classed as functional, cell-based. Particulars: HL-60, 24 h. In outline: as §1
Take `C=C1[C@@H]2CC[C@H]3[C@]4(C)CCCC(C)(C)[C@H]4C[C@@H](O)[C@]3(C2)[C@H]1O`: the concentration for half-maximal inhibition (IC50) is above 50 µM.

`C=C1[C@@H](O)[C@@]23CC[C@@H]4C(C)(C)CCC[C@@]4(C)[C@@H]2CC[C@@H]1[C@H]3O`: the half-maximal inhibitory concentration (IC50) is above 50 µM.

These data come from ChEMBL document CHEMBL3425440, “ent-Kaurane Diterpenoids from Chinese Liverworts and Their Antitumor Activities through Michael Addition As Detected in Situ by a Fluorescence Probe” (J Med Chem, 2015).
